Laboratory results from article PMC7661742 (Molecular cancer therapeutics, 2020).

Key:
CDK19 = CDK19 (Homo sapiens, UniProt Q9BWU1); experiment: SelectScreen Kinase Profiling, CDK19; assay type: biochemical
Method in brief: (§1)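 Kinases were run in a commercial kinase profiling service. Single-point tests used 1 μM test compound at the ATP concentration specified per kinase. IC50 curves started at 20 μM, followed by 10 subsequent […] dilution steps.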

CDK1 = CDK1 (Homo sapiens, UniProt P06493); experiment: SelectScreen Kinase Profiling, CDK1; assay type: biochemical
Method in brief: as §1

CDK2 = CDK2 (Homo sapiens, UniProt P24941); experiment: SelectScreen Kinase Profiling, CDK2; assay type: biochemical
Method in brief: as §1

CDK4 = CDK4 (Homo sapiens, UniProt P11802); experiment: SelectScreen Kinase Profiling, CDK4; assay type: biochemical
Method in brief: as §1

CDK6 = CDK6 (Homo sapiens, UniProt Q00534); experiment: SelectScreen Kinase Profiling, CDK6; assay type: biochemical
Method in brief: as §1

CDK7 = CDK7 (Homo sapiens, UniProt P50613); experiment: SelectScreen Kinase Profiling, CDK7; assay type: biochemical
Method in brief: as §1

CDK9 = CDK9 (Homo sapiens, UniProt P50750); experiment: SelectScreen Kinase Profiling, CDK9; assay type: biochemical
Method in brief: as §1

[1] = system: granzyme B-positive murine spleen-derived NK cells; experiment: Modulation of granzyme B in mouse splenocytes; assay type: cell-based; settings: murine spleen-derived NK cells activated with IL-15 in vitro; 150 nmol/l, 44 h
Method in brief: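 Cells received 2.5 ng/ml IL-15, 150 nmol/l test compound, or both, for 44 h at 37°C and 5% CO2. Protein transport inhibitor was present for the last 4 h. Cells were stained for CD3ε, NK1.1 and intracellular granzyme B after fix/perm and gated viable CD3−NK1.1+GZMB+ (3–6 mice per group).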

[2] = system: perforin secretion from NK92MI cells; experiment: Perforin release assay; assay type: cell-based, human; settings: 24 h, ELISA
Method in brief: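 NK92MI cells were seeded at 40.000 cells/well with test compound over a concentration range and held 24 h at 37°C, humidified, 5% CO2. IL-15 (50 ng/ml) served as positive control. Secreted perforin in supernatants was quantified by ELISA.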

MC-38 cells = experiment: Viability assay, MC-38; assay type: cell-based, mouse
Method in brief: (§2)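 Mouse tumour cells were plated in 96-well plates with CDK8/19 inhibitor over a concentration range, with 72 h or 120 h timing depending on the growth of each line. Cells were held at 37°C, humidified, 5% CO2. Viability was read by CellTiter-Glo luminescence or AlamarBlue, and curves were fitted by iterative sigmoidal analysis.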

B16-F10 cells = experiment: Viability assay, B16-F10; assay type: cell-based, mouse
Method in brief: as §2

EMT6 cells = experiment: Viability assay, EMT6; assay type: cell-based, mouse
Method in brief: as §2

[3] = system: primary leukemia cells from chronic lymphocytic leukemia patients; experiment: CD20-mediated ADCC with rituximab on primary CLL cells; assay type: cell-based, human
Method in brief: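 Primary CLL cells and autologous PBMCs from patients were cultured 48 h with rituximab (10 μg/ml) plus CDK8/19 inhibitor or vehicle. Leukemia-cell depletion was counted by flow cytometry against PKH26 reference microbeads and normalised to the mean of DMSO controls (n=5). The no-NK arm used CLL cells pretreated 48 h with vehicle or inhibitor, then 4 h with vehicle or rituximab. Cell death was read by flow cytometry (n=4).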

Mouse pharmacokinetics = assay type: in vivo; settings: mice
Method in brief: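 C57BL/6 mice (n=3 per group) were given test compound orally at 25 mg/kg or intravenously at 1 mg/kg. Plasma concentrations were measured by LC-MS at set time points after dosing.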

Metabolic stability = assay type: in vitro ADME; settings: compared with Compound 2
Method in brief: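 Test compound was incubated with cryopreserved hepatocytes, and compound depletion was quantified over 240 min by LC/MS/MS. In vivo hepatic clearance was predicted from depletion using the well-stirred model.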

[4] = system: STAT1^S727 phosphorylation; assay type: in vivo, mouse; settings: daily oral dose of 10 mg/kg, for at least 6 h
B16-F10-luc2 melanoma = experiment: In vivo efficacy, B16-F10-luc2 syngeneic melanoma model; settings: 10 mg/kg daily oral
Method in brief: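 Female C57BL/6N mice received 100 thousand B16-F10-luc2 cells intravenously. They were randomized by body weight on day 5, 10 mice per group, then dosed orally once daily. Tumor burden was read as average radiance by luciferase in vivo imaging, alongside survival and body weight. TGI = [1-((treated(final) – treated(Day1))/(control(final) – control(Day1)))] * 100%.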

MC38 tumors = experiment: In vivo efficacy, MC-38 murine syngeneic colon adenocarcinoma model; design: species or system mouse; settings: BI-1347 10 mg/kg daily oral; anti-PD-1 10 mg/kg i.p. twice weekly
Method in brief: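 Female C57BL/6N mice were implanted subcutaneously with 100 thousand MC38 cells and randomized by body weight on day 3, 5 mice per group. The anti-PD-1 was rat IgG2a anti-mouse PD-1 (RMP1–14). Readouts were response and TGI at day 20 and complete responses at study end. Groups were compared by one-tailed, non-adjusted Mann Whitney test.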

EMT6 tumors = experiment: In vivo efficacy, EMT6 murine mammary carcinoma model; design: species or system mouse; settings: BI-1347 monotherapy

CDK4, sequence (P11802 whole entry): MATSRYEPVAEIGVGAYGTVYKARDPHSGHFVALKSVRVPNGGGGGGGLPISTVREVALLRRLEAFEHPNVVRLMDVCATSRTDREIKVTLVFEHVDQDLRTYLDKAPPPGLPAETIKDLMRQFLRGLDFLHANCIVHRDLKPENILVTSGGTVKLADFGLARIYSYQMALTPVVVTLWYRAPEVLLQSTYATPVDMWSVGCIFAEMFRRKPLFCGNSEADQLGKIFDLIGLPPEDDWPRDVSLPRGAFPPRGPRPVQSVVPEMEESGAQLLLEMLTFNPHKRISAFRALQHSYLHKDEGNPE
CDK4, sequence (P24385 whole entry partner): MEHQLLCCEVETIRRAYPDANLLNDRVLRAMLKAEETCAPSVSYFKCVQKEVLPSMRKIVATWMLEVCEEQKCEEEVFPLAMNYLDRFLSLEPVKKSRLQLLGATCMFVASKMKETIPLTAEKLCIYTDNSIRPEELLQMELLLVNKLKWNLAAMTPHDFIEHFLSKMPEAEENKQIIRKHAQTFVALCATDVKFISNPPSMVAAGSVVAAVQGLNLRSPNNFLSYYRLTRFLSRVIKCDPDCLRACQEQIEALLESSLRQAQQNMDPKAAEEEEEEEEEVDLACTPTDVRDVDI
CDK6, sequence (Q00534 whole entry): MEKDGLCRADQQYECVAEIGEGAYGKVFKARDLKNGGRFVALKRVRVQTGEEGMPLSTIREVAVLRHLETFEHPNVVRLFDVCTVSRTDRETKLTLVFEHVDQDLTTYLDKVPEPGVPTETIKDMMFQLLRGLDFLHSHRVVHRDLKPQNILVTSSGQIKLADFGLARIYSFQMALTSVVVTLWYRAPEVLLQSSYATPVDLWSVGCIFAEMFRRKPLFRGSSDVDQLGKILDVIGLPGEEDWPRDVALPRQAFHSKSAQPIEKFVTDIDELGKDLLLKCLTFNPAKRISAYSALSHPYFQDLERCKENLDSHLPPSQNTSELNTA
CDK6, sequence (P24385 whole entry partner): as the sequence (P24385 whole entry partner) above
CDK1, sequence (P06493 whole entry): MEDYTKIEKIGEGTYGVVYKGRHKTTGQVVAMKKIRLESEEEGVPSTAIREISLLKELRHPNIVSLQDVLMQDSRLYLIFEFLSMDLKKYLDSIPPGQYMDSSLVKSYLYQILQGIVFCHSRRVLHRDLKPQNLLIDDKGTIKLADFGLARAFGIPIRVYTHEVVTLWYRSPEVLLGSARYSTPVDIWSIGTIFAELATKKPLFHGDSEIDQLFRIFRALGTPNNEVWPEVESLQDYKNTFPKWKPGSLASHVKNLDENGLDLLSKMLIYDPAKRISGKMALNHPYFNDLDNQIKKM
CDK1, sequence (P14635 whole entry partner): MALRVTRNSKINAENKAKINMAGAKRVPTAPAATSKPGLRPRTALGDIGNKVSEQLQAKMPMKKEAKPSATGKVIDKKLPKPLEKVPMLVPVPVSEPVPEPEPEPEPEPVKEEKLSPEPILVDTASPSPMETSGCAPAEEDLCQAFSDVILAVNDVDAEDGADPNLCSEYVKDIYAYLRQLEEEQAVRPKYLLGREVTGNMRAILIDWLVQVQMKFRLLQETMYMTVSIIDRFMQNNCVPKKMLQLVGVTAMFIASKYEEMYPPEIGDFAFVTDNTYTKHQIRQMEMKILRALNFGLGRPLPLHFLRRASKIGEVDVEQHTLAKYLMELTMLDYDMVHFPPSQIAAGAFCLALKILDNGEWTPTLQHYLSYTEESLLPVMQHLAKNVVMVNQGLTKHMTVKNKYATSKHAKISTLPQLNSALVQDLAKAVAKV
CDK9, sequence (P50750 whole entry): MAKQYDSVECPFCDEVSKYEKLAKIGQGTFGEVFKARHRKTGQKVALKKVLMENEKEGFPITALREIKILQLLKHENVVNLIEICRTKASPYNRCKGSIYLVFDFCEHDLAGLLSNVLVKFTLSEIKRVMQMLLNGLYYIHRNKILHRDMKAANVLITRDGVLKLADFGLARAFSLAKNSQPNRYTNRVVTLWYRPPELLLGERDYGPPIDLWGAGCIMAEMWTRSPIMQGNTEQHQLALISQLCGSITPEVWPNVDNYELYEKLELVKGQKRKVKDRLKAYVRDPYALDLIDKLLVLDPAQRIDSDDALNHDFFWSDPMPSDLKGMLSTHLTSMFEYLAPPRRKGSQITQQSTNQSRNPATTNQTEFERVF
CDK9, sequence (O60563 whole entry partner): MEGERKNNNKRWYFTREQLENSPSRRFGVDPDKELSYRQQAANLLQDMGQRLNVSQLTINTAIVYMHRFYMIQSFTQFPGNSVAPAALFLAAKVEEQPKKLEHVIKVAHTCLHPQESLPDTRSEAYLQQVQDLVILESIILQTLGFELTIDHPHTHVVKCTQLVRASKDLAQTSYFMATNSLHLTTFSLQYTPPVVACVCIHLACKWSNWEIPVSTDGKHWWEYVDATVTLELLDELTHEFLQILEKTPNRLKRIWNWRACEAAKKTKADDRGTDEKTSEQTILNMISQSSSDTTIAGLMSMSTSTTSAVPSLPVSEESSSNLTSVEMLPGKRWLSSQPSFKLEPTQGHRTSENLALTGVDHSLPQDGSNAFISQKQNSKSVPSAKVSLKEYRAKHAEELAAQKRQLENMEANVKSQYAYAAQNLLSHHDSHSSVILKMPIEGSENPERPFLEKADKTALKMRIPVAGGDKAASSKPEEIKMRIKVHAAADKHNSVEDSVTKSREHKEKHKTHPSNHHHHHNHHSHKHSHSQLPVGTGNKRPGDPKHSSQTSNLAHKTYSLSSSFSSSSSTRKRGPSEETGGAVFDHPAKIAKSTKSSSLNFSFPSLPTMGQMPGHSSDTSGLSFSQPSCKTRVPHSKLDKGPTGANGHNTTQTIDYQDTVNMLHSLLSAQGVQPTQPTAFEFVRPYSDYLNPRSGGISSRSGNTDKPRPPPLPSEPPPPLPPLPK
CDK19, sequence (Q9BWU1 whole entry): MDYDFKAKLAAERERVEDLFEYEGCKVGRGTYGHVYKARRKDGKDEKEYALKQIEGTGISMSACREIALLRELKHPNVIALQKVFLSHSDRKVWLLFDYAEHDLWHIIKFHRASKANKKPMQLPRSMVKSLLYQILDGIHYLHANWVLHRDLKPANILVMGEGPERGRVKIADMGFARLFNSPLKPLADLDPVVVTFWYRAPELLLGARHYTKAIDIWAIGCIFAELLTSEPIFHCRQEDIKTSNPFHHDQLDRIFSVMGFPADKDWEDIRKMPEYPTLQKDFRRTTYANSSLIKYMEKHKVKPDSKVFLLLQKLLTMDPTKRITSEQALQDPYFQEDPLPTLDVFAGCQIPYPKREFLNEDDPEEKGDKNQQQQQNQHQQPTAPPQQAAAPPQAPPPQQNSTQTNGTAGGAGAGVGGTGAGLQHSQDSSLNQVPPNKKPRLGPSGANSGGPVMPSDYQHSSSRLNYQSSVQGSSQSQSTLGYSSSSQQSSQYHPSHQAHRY
CDK7, sequence (P50613 whole entry): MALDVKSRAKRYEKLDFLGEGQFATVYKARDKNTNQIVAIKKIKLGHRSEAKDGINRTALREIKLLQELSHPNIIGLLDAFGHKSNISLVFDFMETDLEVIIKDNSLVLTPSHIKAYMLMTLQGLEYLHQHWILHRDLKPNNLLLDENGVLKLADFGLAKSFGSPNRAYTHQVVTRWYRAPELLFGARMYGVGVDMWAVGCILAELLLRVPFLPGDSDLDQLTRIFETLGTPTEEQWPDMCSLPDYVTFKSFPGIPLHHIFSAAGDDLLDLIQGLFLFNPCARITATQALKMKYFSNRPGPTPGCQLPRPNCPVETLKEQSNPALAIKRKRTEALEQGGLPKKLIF
CDK7, sequence (P51946 whole entry partner): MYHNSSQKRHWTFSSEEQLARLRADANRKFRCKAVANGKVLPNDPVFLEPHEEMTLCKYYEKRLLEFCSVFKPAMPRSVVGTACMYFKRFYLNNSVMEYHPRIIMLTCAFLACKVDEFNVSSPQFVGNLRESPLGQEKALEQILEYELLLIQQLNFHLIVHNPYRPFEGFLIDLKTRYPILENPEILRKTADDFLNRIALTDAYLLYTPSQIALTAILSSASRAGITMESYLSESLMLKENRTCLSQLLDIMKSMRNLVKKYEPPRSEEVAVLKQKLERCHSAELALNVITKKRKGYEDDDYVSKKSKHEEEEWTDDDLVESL
CDK7, sequence (P51948 whole entry partner): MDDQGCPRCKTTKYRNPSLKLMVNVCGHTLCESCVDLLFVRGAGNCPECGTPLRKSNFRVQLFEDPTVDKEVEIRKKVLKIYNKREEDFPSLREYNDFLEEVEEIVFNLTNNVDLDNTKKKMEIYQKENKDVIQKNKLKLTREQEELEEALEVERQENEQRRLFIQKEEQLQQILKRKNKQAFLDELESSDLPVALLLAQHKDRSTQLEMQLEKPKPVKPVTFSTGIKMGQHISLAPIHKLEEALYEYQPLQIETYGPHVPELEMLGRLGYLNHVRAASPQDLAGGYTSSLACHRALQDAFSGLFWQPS

CN(C)C(=O)Cn1cc(-c2ccc(-c3cncc4ccccc34)cc2)cn1 [BI-1347]
IC50 (CDK19): < 1 µM | inhibition of CDK1 (CDK1): no inhibition | inhibition of CDK2 (CDK2): no inhibition | inhibition of CDK4 (CDK4): no inhibition | inhibition of CDK6 (CDK6): no inhibition | inhibition of CDK7 (CDK7): no inhibition | inhibition of CDK9 (CDK9): no inhibition | increase of the proportion of granzyme B-positive NK cells [1]: approximately 4 fold | perforin levels in the supernatant [2]: increased perforin levels | in vitro sensitivity (MC-38 cells): resistant | in vitro sensitivity (B16-F10 cells): resistant | in vitro sensitivity (EMT6 cells): resistant | ADCC mediated depletion of primary leukemia cells by rituximab ([3]; in presence of PBMCs, 48 h): enhances | enhanced ADCC effect in absence of NK cells ([3]; purified CLL cells with rituximab, no NK cells): not observed | exposure and bioavailability (F) after p.o. dosing (Mouse pharmacokinetics): Excellent exposure and bioavailability | plasma concentration 24 h after dosing relative to the CDK8 IC50 (Mouse pharmacokinetics; 25 mg/kg p.o.): around 100 fold | clearance (Mouse pharmacokinetics; i.v. administration): 14 % QH | metabolic stability in vitro and in vivo (Metabolic stability): higher metabolic stability | reduction of phosphorylation of STAT1^S727 [4]: 60% | median survival advantage compared to vehicle-treated animals (B16-F10-luc2 melanoma): 4 days | tolerability (body weight) (B16-F10-luc2 melanoma): well tolerated with minimal effect on body weight | tumor growth inhibition (TGI) (B16-F10-luc2 melanoma; day 23): 94% | tumor growth inhibition (TGI) (B16-F10-luc2 melanoma; day 29): 88% | mice surviving until day 42 (B16-F10-luc2 melanoma; all control mice sacrificed by day 32): 2/10 | CR [@ end of study, number of mice] (MC38 tumors): 0/5 | Response [@ d20, number of mice] (MC38 tumors): 2/5 | median survival (EMT6 tumors; 5 days on / 5 days off intermittent scheduling): 26 days | median survival (EMT6 tumors; daily oral 10 mg/kg, control 22 days): 22.5 days
